# CTSL1 counter-1 = Fasciola hepatica cathepsin L1 inhibitors, primary screen, counter-screen for PFM18AAP inhibitor project, biochemical, QFRET, fluorogenic peptide substrate. recombinant F. hepatica cathepsin L1, Z-Leu-Arg-MCA fluorescence. inhibition, % at 5.96 µM. hit rate 0.49% among 300,000. AID 1906, 2009;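 active = inhibition above the mean of all tested compounds plus 3 SD, set per screening campaign, cut at about 17% in these data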;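 also: 0% = plate median of test compound wells and 100% = 1 µM Z-Phe-Ala-diazomethylketone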
# IMP-1 inh = IMP-1 metallo-beta-lactamase inhibitors, primary screen, biochemical, epi-absorbance readout, Pseudomonas aeruginosa enzyme | metallo-beta-lactamase IMP-1 (Pseudomonas aeruginosa) | purified IMP-1, nitrocefin hydrolysis, epi-absorbance fluorescence | inhibition, % at 5.6 µM | hit rate 0.45% among 290,000 | AID 1556, 2009;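 active = inhibition above the mean plus 3 SD of all compounds in the same screening run, cut at about 4.5% in these data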;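 also: 0% = IMP-1 with DMSO and 100% = DMSO wells lacking enzyme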
#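 System: purified IMP-1; amount: IMP-1 0.2 nM before substrate addition; compound: single dose, 5.6 µM; times: 25 °C, 15 min preincubation, 25 min reaction; signal: Epi-absorbance via hydrolysed-nitrocefin quenching of white-plate fluorescence, 480/530 nm, EDTA stop; benchmarks: DMSO with and without IMP-1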
# PfM18AAP inh-1 = PfM18AAP inhibitors, malaria aminopeptidase, primary screen, biochemical, QFRET, recombinant enzyme; hit rate 1.2% among 290,000; inhibition, % at 7.35 µM; M18 aspartyl aminopeptidase (Plasmodium falciparum 3D7); H-Glu-NHMec fluorogenic cleavage;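 active = inhibition above the campaign mean inhibition over all tested compounds plus 3 SD, cut at about 28% in these data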;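 also: 0% = plate median of test compound wells and 100% = 2 mM ZnCl2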
# VIM-2 inhibitor = VIM-2 metallo-beta-lactamase inhibitors, primary screen, biochemical, epi-absorbance readout, Pseudomonas aeruginosa enzyme. purified VIM-2, nitrocefin hydrolysis, epi-absorbance fluorescence. inhibition, % at 5.6 µM. hit rate 0.89% among 290,000. AID 1527, 2009;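 active = inhibition above the mean of all tested compounds plus 3 SD, cutoff set per screening run, cut at about 7.5% in these data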;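 also: red hydrolysis product quenches plate fluorescence so inhibitors raise well fluorescence; 0% = enzyme with DMSO and 100% = DMSO without enzyme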
# PfM18AAP inh-2 = PfM18AAP inhibitors, malaria aminopeptidase, confirmation, biochemical, QFRET, recombinant enzyme, triplicate. shares compounds with PfM18AAP inh-1. H-Glu-NHMec fluorogenic cleavage. inhibition, % at 7.35 µM. hit rate 28% among 2,400;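 active = mean inhibition over replicate wells above the hit cutoff set for the earlier primary screen, cut at about 29% in these data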;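 also: 0% = median of test compound wells and 100% = 2 mM ZnCl2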
# CTSL1 counter-2 = cathepsin L1 inhibitors, retest, confirmation, counter-screen for PFM18AAP inhibitor project, biochemical, QFRET, triplicate. shares compounds with PfM18AAP inh-1. inhibition, % at 5.96 µM. 2,400 tested, under 10 active. purified cathepsin L1, Z-Leu-Arg-MCA fluorescence;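 active = average inhibition across replicates above the hit cutoff set in the earlier primary screen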;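 also: 0% = median of test compound wells and 100% = Z-Phe-Ala-diazomethylketone 1 µM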
# Target sequence (P07711 whole entry, looked up): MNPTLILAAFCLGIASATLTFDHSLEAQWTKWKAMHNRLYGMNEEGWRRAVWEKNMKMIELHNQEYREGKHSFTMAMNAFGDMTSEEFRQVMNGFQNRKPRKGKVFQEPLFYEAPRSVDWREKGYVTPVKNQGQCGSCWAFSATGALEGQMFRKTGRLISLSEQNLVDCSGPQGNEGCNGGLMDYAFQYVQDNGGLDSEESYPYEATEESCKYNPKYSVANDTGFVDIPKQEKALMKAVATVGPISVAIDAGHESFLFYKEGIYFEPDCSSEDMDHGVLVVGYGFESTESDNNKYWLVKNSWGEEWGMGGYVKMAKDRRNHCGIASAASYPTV
# Numbers without * were called inactive; / = not tested or not shown. Rows were chosen to be rich in hits. Some 2.7% of all compounds tested hit in one or more screens of this group.
SMILES,CTSL1 counter-1,IMP-1 inh,PfM18AAP inh-1,VIM-2 inhibitor,PfM18AAP inh-2,CTSL1 counter-2
CC1CN(CCCCOc2ccc(F)cc2)CC(C)O1 (configuration not stated),-4,-2,2,-2,/,/
Cc1cc(F)ccc1S(=O)(=O)Nc1ccc(O)c(Sc2ncn[nH]2)c1,-2,-4,52*,-3,11,-4
CCOc1cccc2cc(-c3nnc(NCc4ccco4)s3)c(=O)oc12,4,-6,32*,0,-14,2
COc1ccc(-c2cn(-c3ccccc3)c(=S)[nH]2)cc1OC,-5,-3,44*,-6,11,-5
CCn1c(N)c(C(=O)NC)sc1=S,3,-3,50*,-2,37*,-1
CC(C)n1c(=S)[nH]c2c1c(=O)[nH]c(=O)n2C,-2,-3,36*,-2,29*,-1
O=C(NNc1cccc(Cl)n1)c1c(F)cccc1F,1,-3,20,-1,/,/
CCn1c(CSc2ncn[nH]2)nc2cc(C(=O)O)ccc21,-2,-1,48*,-2,9,6
Cc1ccc(NC(=S)N(CCN(C)C)Cc2cccs2)c(C)c1,-2,-3,36*,0,7,1
NS(=O)(=O)c1ccc(Nc2nc(-c3ccc(O)cc3)cs2)cc1,3,0,45*,-1,44*,-2
COc1ccc(CN(C)C(=O)c2ccc3c(=O)n4c(nc3c2)CCC4)cc1,-1,0,1,-1,/,/
OC(CNCc1ccccc1)Cn1ccc2ccccc21 (configuration not stated),1,-2,3,-4,/,/
COc1cc(/C=N/N2CCN(Cc3ccccc3)CC2)cc(OC)c1OC(C)=O,3,-6,36*,-1,3,3
Nc1nc(Sc2ccc([N+](=O)[O-])cc2[N+](=O)[O-])n[nH]1,2,-3,57*,-3,56*,1
COc1ccc(C(=O)NNC2=CC(=O)CC(C)(C)C2)cc1,0,-3,47*,-3,27,-1
C=CCn1c(-c2cc3cccc(OC)c3o2)n[nH]c1=S,3,1,33*,1,-10,1
O=C(c1ccco1)N1CCN(C(=O)N2CCCC2)CC1,3,-2,0,1,/,/
COc1cc(C)nc(NS(=O)(=O)c2ccccc2Cl)n1,1,-1,1,1,/,/
O=C(CNS(=O)(=O)c1ccccc1)OCC(=O)c1ccc([N+](=O)[O-])cc1,-8,-3,33*,1,1,-13
CN(CC(=O)NCc1ccccn1)S(=O)(=O)c1ccc2ccccc2c1,3,-4,-8,-4,/,/
COc1cccc(NC(=O)CN(C)C(=O)c2ccc(-c3ccc(Cl)cc3)o2)c1,2,/,/,/,/,/
Cc1cc(C(=O)NCC23CC4CC(CC(C4)C2)C3)c(C)o1,-1,-2,15,-3,/,/
Cc1ccc(S(=O)(=O)N2CCN(C(=O)CSc3ncn[nH]3)CC2)c(C)c1,1,/,/,/,/,/
CC(C)Sc1nc2[nH]ncc2c(=O)[nH]1,2,-5,8,-4,/,/
CC(=O)c1ccc(S(=O)(=O)NC2CC(=O)N(c3ccc(Cl)cc3)C2)cc1 (configuration not stated),1,/,/,/,/,/
O=C(CCN1C(=O)c2ccccc2C1=O)Nn1cnnc1,-3,-1,45*,2,46*,-3
Cc1ccc(NC(=O)C(C)SCC(=O)Nc2ccc(F)cc2)cc1S(=O)(=O)N1CCOCC1 (configuration not stated),2,/,/,/,/,/
CCN1CCN(CCCNC(=O)C(NC(=O)C2CCC(C)CC2)C(C)C)CC1 (configuration not stated),/,-3,2,-3,/,/
Cc1ccccc1NC(=S)c1ccc2ccccc2n1,0,-2,41*,-2,-24,3
